Test results reported in ChEMBL document CHEMBL5705888, “Substrate specificity and inhibitors of LRRK2, a protein kinase mutated in Parkinson's disease” (Biochem J, 2009).
The source made the active and inactive calls. The rule behind the calls is not given here.

What was measured:
[1] = target: T1, Serine/threonine-protein kinase TBK1 (Homo sapiens) (UniProt Q9UHD2); assay: Inhibition of TBK1 (unknown origin) at 1 uM incubated for 30 mins in presence of [gamma-33P]ATP by multidrop micro reagent based assay relative to control; values are per cent of control
T1 sequence (whole entry): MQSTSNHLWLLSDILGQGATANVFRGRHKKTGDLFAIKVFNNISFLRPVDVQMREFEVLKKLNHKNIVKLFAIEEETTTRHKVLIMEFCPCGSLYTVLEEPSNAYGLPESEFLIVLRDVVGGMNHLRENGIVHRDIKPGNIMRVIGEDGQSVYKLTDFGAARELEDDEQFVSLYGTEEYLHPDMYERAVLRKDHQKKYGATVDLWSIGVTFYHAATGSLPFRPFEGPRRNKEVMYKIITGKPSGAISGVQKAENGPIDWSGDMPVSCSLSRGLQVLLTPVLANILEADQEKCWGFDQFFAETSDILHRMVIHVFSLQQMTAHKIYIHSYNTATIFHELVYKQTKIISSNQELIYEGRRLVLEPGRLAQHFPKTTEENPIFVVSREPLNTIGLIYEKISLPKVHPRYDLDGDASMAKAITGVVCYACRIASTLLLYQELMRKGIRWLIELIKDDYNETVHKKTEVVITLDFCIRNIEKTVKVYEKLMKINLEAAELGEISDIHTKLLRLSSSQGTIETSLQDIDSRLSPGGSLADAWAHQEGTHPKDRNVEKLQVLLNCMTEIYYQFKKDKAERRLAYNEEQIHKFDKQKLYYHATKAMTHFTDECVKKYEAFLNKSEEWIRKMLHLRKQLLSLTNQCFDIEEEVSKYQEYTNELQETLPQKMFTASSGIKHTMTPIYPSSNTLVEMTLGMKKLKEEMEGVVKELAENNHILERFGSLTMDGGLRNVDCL

[2] = target: Leucine-rich repeat serine/threonine-protein kinase 2 (Homo sapiens, UniProt Q5S007); assay: Inhibition of LRRK2 in human Flp-In-T-REx-293 cells assessed as inhibition of ERM phosphorylation at 10 uM incubated for 1 hr in presence of LRRKtide by immunoblot analysis; type: cell-based
Method in brief: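 Flp-in T-REx cells carrying GFP-tagged G14V-Rho were left uninduced or induced with 1 μg/ml doxycycline. At 7 h, compound at 10 μM was added for 1 h. Cells were lysed in SDS lysis buffer, run on 4–12% gels and immunoblotted with pan-phospho-ERM antibody (1 μg/ml in milk/TBST containing 10 μg/ml LRRKtide).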

[3] = target: Tyrosine-protein kinase Yes (Homo sapiens) (UniProt P07947); assay: Inhibition of YES1 (unknown origin) at 1 uM incubated for 30 mins in presence of [gamma-33P]ATP by multidrop micro reagent based assay relative to control; values are per cent of control
[4] = target: Serine/threonine-protein kinase N2 (Homo sapiens) (UniProt Q16513); assay: Inhibition of PRK2 (unknown origin) at 1 uM incubated for 30 mins in presence of [gamma-33P]ATP by multidrop micro reagent based assay relative to control; values are per cent of control
[5] = target: Serine/threonine-protein kinase pim-3 (Homo sapiens) (UniProt Q86V86); assay: Inhibition of PIM3 (unknown origin) at 1 uM incubated for 30 mins in presence of [gamma-33P]ATP by multidrop micro reagent based assay relative to control; values are per cent of control
[6] = target: T2, Serine/threonine-protein kinase STK11 (Homo sapiens) (UniProt Q15831); assay: Inhibition of LKB1 (unknown origin) at 1 uM incubated for 30 mins in presence of [gamma-33P]ATP by multidrop micro reagent based assay relative to control
T2 sequence (whole entry): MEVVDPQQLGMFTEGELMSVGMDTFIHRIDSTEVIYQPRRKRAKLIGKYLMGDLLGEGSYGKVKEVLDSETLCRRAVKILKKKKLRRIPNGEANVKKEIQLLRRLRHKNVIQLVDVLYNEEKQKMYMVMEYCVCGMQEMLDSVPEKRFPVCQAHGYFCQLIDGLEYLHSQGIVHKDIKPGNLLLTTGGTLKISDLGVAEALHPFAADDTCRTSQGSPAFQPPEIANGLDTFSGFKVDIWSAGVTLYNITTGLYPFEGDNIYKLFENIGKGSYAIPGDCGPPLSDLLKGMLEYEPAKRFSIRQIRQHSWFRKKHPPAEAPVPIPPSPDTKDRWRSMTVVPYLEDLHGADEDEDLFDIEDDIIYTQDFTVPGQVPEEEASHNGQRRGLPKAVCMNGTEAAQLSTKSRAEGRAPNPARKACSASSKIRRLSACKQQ

[7] = target: Ribosomal protein S6 kinase alpha-3 (Homo sapiens) (UniProt P51812); assay: Inhibition of RSK2 (unknown origin) at 1 uM incubated for 30 mins in presence of [gamma-33P]ATP by multidrop micro reagent based assay relative to control; values are per cent of control
[8] = target: Homeodomain-interacting protein kinase 2 (Homo sapiens) (UniProt Q9H2X6); assay: Inhibition of HIPK2 (unknown origin) at 10 uM incubated for 30 mins in presence of [gamma-33P]ATP by multidrop micro reagent based assay relative to control; values are per cent of control

Chain of Ribosomal protein S6 kinase alpha-3 (Homo sapiens) (P51812 whole entry): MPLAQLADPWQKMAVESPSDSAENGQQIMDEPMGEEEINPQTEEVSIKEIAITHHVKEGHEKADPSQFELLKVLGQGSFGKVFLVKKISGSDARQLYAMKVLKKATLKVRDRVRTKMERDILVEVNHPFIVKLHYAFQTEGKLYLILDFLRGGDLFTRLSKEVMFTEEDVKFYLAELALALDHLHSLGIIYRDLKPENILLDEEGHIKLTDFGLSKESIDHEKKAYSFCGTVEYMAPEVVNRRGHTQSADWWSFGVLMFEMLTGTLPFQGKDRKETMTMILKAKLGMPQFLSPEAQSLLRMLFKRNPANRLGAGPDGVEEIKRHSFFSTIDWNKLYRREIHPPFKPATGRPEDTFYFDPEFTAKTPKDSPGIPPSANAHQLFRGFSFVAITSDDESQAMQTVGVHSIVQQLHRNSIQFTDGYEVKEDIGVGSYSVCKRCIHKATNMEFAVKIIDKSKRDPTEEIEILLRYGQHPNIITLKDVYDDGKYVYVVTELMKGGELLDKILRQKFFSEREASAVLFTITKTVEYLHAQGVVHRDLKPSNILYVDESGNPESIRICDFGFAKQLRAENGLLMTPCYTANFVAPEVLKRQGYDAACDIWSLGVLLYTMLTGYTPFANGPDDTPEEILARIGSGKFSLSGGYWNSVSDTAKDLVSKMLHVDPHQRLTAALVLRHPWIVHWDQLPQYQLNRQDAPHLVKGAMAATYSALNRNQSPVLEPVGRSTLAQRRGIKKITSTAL
Chain of Serine/threonine-protein kinase N2 (Homo sapiens) (Q16513 whole entry, looked up): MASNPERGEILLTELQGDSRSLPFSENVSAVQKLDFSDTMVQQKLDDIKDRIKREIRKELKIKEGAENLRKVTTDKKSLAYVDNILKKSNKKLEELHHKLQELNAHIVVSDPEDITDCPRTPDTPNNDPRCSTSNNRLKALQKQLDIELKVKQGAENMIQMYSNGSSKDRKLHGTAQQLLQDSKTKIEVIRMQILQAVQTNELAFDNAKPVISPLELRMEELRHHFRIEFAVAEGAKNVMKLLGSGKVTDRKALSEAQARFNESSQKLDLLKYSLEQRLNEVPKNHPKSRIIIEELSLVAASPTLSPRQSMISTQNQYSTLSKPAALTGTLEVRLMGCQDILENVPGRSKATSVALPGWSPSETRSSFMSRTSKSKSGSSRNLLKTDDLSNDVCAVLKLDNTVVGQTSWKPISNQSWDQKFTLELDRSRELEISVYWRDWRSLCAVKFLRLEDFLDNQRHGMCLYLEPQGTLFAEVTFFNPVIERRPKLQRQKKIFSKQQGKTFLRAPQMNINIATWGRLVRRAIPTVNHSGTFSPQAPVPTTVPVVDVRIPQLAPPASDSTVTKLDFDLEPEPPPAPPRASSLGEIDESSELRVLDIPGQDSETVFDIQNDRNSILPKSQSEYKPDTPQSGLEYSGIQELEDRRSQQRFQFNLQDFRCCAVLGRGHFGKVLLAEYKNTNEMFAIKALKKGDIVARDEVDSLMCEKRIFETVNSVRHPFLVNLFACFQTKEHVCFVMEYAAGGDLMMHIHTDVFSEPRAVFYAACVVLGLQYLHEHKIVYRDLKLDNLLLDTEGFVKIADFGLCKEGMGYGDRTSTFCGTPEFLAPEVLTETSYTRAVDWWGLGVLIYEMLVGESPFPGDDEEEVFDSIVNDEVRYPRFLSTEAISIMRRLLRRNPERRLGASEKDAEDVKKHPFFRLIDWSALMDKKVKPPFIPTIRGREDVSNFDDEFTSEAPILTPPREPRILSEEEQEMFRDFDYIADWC
Chain of Leucine-rich repeat serine/threonine-protein kinase 2 (Q5S007 whole entry): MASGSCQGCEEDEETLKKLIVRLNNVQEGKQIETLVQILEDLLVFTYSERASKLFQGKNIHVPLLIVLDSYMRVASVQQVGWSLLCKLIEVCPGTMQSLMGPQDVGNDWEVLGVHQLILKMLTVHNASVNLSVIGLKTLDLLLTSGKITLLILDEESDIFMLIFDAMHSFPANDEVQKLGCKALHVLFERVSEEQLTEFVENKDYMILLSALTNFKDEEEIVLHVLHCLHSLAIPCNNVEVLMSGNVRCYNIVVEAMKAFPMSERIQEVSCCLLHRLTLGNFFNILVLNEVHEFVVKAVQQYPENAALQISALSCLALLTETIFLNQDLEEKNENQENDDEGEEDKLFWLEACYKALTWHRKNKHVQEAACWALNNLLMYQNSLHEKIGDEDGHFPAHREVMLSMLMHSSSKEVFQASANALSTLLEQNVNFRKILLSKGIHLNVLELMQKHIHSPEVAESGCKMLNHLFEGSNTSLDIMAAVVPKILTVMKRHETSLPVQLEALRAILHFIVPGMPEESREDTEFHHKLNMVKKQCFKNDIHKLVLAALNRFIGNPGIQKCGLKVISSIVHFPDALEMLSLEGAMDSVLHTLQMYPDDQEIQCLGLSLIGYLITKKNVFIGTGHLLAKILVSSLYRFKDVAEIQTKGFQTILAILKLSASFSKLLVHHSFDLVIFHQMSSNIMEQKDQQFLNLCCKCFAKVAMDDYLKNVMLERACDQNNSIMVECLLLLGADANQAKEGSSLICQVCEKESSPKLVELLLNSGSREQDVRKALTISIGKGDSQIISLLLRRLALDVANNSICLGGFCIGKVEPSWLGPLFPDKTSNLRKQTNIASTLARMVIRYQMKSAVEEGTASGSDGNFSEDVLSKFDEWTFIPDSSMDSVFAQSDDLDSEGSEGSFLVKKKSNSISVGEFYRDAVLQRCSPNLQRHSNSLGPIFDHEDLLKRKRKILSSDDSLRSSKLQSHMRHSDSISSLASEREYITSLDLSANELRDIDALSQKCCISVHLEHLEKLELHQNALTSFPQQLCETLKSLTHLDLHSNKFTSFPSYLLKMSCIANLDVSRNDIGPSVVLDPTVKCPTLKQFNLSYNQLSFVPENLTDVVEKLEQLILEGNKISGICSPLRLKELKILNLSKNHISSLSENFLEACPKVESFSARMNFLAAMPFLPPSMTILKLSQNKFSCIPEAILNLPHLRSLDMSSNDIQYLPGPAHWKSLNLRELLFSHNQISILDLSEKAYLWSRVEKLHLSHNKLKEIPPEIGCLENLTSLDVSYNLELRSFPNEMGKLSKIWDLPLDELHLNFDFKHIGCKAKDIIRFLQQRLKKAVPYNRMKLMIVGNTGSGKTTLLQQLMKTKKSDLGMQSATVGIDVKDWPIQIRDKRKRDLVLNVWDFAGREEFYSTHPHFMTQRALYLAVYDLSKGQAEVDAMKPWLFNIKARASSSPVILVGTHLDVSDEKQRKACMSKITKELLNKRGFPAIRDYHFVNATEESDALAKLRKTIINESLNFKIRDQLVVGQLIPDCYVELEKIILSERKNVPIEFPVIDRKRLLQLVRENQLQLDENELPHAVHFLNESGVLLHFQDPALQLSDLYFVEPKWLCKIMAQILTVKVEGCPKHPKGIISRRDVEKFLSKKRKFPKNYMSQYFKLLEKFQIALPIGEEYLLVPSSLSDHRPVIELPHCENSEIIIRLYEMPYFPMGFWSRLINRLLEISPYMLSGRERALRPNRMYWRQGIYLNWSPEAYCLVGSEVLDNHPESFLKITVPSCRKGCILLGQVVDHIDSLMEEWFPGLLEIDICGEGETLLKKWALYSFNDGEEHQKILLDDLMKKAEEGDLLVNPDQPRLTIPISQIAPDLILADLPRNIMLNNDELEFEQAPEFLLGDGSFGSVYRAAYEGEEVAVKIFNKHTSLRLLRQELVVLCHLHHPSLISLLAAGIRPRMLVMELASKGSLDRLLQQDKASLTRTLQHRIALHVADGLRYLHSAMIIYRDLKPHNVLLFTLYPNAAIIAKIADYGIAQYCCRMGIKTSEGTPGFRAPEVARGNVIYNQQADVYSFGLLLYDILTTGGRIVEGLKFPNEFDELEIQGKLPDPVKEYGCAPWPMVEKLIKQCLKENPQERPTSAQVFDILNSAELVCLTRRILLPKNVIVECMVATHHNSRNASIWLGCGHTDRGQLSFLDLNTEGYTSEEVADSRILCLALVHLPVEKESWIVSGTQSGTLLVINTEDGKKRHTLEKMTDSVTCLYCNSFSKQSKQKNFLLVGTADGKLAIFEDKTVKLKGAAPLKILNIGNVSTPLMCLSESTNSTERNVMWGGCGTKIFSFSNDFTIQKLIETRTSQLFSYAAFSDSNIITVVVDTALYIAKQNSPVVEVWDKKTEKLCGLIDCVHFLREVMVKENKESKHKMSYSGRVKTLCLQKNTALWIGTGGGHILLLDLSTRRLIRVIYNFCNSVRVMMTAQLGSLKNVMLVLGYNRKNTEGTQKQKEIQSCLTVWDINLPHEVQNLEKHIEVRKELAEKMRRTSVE
Chain of Tyrosine-protein kinase Yes (Homo sapiens) (P07947 2-543 limits assumed): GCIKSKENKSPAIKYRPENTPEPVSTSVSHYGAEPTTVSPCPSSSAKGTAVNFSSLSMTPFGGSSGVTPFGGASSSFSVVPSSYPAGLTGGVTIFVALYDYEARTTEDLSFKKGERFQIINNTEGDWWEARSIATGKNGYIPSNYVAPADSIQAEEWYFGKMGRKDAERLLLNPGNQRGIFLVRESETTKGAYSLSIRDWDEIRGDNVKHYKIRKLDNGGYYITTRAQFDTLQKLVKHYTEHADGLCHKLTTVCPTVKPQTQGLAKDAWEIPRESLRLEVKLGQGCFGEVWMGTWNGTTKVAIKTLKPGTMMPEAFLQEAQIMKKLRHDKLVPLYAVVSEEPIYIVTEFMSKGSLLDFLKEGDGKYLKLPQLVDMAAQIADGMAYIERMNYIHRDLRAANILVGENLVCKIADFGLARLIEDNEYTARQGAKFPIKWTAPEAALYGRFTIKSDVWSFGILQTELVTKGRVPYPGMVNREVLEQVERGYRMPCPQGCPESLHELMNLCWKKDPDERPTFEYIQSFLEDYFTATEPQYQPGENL

Row | SMILES | residual activity [1] | inhibition [2] | residual activity [3] | residual activity [4] | residual activity [5] | inhibition [6] | residual activity [7] | residual activity [8]
1 | CC1=C(C(=O)Nc2cc3cn[nH]c3cc2F)C(c2ccc(C(F)(F)F)cc2)CC(=O)N1 (stereo not drawn) | 101% | inactive | 58% | 40% | 89% | 58% | 48% | –
2 | Cc1cncc2cccc(S(=O)(=O)N3CCCNC[C@@H]3C)c12 | 98% | inactive | 76% | 70% | – | 50% | 76% | –
3 | CCN(CC)CCNC(=O)c1c(C)[nH]c(/C=C2\C(=O)Nc3ccc(F)cc32)c1C | 54% | inactive | – | 81% | 50% | – | 41% | –
4 | CCn1c(-c2nonc2N)nc2cnc(Oc3cccc(NC(=O)c4ccc(OCCN5CCOCC5)cc4)c3)cc21 [GSK-269962A] | 77% | inactive | 114% | 2% | 35% | 58% | 24% | –
5 | C[C@@H](N)[C@H]1CC[C@H](C(=O)Nc2ccncc2)CC1 | – | inactive | – | – | – | – | – | 104%
6 | O=S(=O)(c1cccc2cnccc12)N1CCCNCC1 [FASUDIL] | – | – | – | – | – | – | – | 127%
